Blank lines part the entries; values can stand above or below the molecule they belong to. Activity calls are given as the source filed them. The calls are words filed in the database; no cut-off is given here.
Experiments:
[1] = Half-life In vitro; type: ADME
[2] = species on record: Rattus norvegicus; experiment: Percentage Inhibition of galactitol accumulation in the sciatic nerve of rats
[3] = biological target: T1, Aldo-keto reductase family 1 member B1 (Bos taurus, UniProt P16116); experiment: In vitro inhibition of aldose reductase activity in a partially purified bovine lens preparation
[4] = biological target: T1, Aldo-keto reductase family 1 member B1; experiment: In vitro inhibition of aldose reductase activity in a partially purified bovine lens preparation at 4*10e-8 M; NS=Not significant
How it was run: (§1)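 Partially purified bovine lens aldose reductase (ammonium sulfate fractionation). NADPH oxidation read at 340 nm, 37 °C, in 30 mM sodium phosphate pH 6.2, 0.2 M LiSO4, […], 1% DMSO. Enzyme was preincubated with inhibitor for 5 min, then the reaction was started with 5 mM DL-glyceraldehyde. Duplicates; IC50 from linear regression of log concentration vs percent inhibition.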

[5] = biological target: T1, Aldo-keto reductase family 1 member B1; experiment: Compound was evaluated In vitro for inhibition of aldose reductase activity in a partially purified bovine lens preparation at 10e-7 M; NS=Not significant; how it was run: as §1
[6] = species on record: Rattus norvegicus; experiment: Dose at which the tissue level of polyol accumulation was reduced by 50% was evaluated for 14 days in RBC; type: functional; conditions: 336 h
How it was run: (§2)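 Male Sprague-Dawley rats (200-250 g, 12 per group) made diabetic with streptozocin 60 mg/kg iv in cold 0.03 M citrate pH 4.5; plasma glucose kept between 300 and 550 mg/dl. Compound was suspended in 2% Tween 80/saline and gavaged daily for 14 days. On day 15, RBC, lens and sciatic nerve polyol was measured. ED50 by nonlinear regression of log dose.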

[7] = Compound was evaluated In vitro for inhibition of aldose reductase activity by 50% in rat RBC
How it was run: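 Rat (or dog) red blood cells from fasted male Sprague-Dawley rats (150-170 g, EDTA, aortic arch) or pooled beagle blood; 1 mL packed cells in 2 mL HBSS with 10 mM galactose plus inhibitor 1 to 5×10^-8 M, 3 h, 95% air/5% CO2, shaken. Erythrocyte galactitol measured; IC50 mean ± SD of three to six replicate experiments.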

[8] = species on record: Rattus norvegicus; experiment: Dose at which the tissue level of polyol accumulation was reduced by 50% was evaluated for 4 days in sciatic nerve; type: functional; conditions: 96 h
How it was run: (§3)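 Male Sprague-Dawley rats (70-90 g, six per group) fed chow with 20% galactose and compound in the diet for 4 or 14 days. After a 3-h fast, lens and sciatic nerve were removed and frozen, and galactitol was quantitated in nmol/mg wet weight. ED50 from nonlinear regression of log dose vs tissue polyol.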

[9] = species on record: Rattus norvegicus; experiment: Dose at which the tissue level of polyol accumulation was reduced by 50% was evaluated for 14 days in sciatic nerve; type: functional; how it was run: as §3
[10] = species on record: Rattus norvegicus; experiment: Dose at which the tissue level of polyol accumulation was reduced by 50% was evaluated for 4 days in lens; type: functional; conditions: Lens of camera-type eye, 96 h; how it was run: as §3
[11] = species on record: Rattus norvegicus; experiment: Dose at which the tissue level of polyol accumulation was reduced by 50% was evaluated for 12 days in lens; type: functional; conditions: Lens of camera-type eye, 288 h
[12] = species on record: Rattus norvegicus; experiment: Dose at which the tissue level of polyol accumulation was reduced by 50% was evaluated for 12 days in sciatic nerve; type: functional; conditions: 288 h
[13] = biological target: Aldo-keto reductase family 1 member B1 (Bos taurus) (UniProt P16116); experiment: Inhibition of aldose reductase activity in a partially purified bovine lens preparation at 10e-7 M; how it was run: as §1
[14] = test system: Rattus norvegicus; experiment: Percentage Inhibition of galactitol accumulation in the lens of rats fed with the dose of 3.0 mg/kg/day; type: functional; conditions: Lens of camera-type eye
How it was run: (§4)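 Male Sprague-Dawley rats (70-90 g), six per group, fed 20% galactose chow with compound in the diet for 4 days; glucose-fed controls. After a 3-h fast, lens or sciatic nerve galactitol was measured as nmol/mg wet weight. Percent inhibition vs galactose-fed controls, mean ± SEM; ANOVA with Dunnett's test.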

[15] = test system: Rattus norvegicus; experiment: Percentage Inhibition of galactitol accumulation in the sciatic nerve of rats fed with the dose of 3.0 mg/kg/day (values are mean of six animals); type: functional; how it was run: as §4
[16] = test system: Rattus norvegicus; experiment: Percentage Inhibition of galactitol accumulation in the lens of rats fed with the dose of 1.0 mg/kg/day; type: functional; conditions: Lens of camera-type eye; how it was run: as §4
[17] = biological target: Aldo-keto reductase family 1 member B1 (Bos taurus) (UniProt P16116); experiment: Inhibition of aldose reductase activity in a partially purified bovine lens preparation at 4*10e-8 M; how it was run: as §1
[18] = Log P value by using Octanol / pH 7.4 buffer; type: physicochemical
How it was run: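 Partition measured between octanol and pH 7.4 buffer.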

[19] = test system: Rattus norvegicus; experiment: Percentage Inhibition of galactitol accumulation in the sciatic nerve of rats fed with the dose of 1.0 mg/kg/day; type: functional; how it was run: as §4
[20] = test system: Rattus norvegicus; experiment: Percentage Inhibition of galactitol accumulation in the sciatic nerve of rats fed with the dose of 1.1 mg/kg/day (values are mean of six animals); type: functional; how it was run: as §4
[21] = test system: Rattus norvegicus; experiment: Percentage Inhibition of galactitol accumulation in the sciatic nerve of rats fed with the dose of 0.5 mg/kg/day; type: functional; how it was run: as §4
[22] = test system: Rattus norvegicus; experiment: Percentage Inhibition of galactitol accumulation in the lens of rats fed with the dose of 1.1 mg/kg/day; type: functional; conditions: Lens of camera-type eye; how it was run: as §4
[23] = species on record: Rattus norvegicus; experiment: Dose at which the tissue level of polyol accumulation was reduced by 50% was evaluated for STZ diabetic rat in sciatic nerve; type: functional; how it was run: as §2
[24] = test system: Rattus norvegicus; experiment: Percentage Inhibition of galactitol accumulation in the lens of rats fed with the dose of 0.8 mg/kg/day; NS=Not significant; type: functional, organism-based; conditions: Lens of camera-type eye; how it was run: as §4
[25] = test system: Rattus norvegicus; experiment: Percentage Inhibition of galactitol accumulation in the sciatic nerve of rats fed with the dose of 0.8 mg/kg/day; type: functional; how it was run: as §4
[26] = species on record: Rattus norvegicus; experiment: Dose at which the tissue level of polyol accumulation was reduced by 50% was evaluated for galactosemic rat in sciatic nerve; type: functional; how it was run: as §3
[27] = species on record: Rattus norvegicus; experiment: Dose at which the tissue level of polyol accumulation was reduced by 50% was evaluated for galactosemic rat in lens; type: functional; conditions: Lens of camera-type eye; how it was run: as §3
[28] = test system: Rattus norvegicus; experiment: Percentage Inhibition of galactitol accumulation in the lens of rats fed with the dose of 4.0 mg/kg/day; NS=Not significant; type: functional, organism-based; conditions: Lens of camera-type eye; how it was run: as §4
[29] = test system: Rattus norvegicus; experiment: Percentage Inhibition of galactitol accumulation in the sciatic nerve of rats fed with the dose of 4.0 mg/kg/day; type: functional; conditions: read-out: Inhibition; how it was run: as §4
[30] = test system: Rattus norvegicus; experiment: Percentage Inhibition of galactitol accumulation in the lens of rats fed with the dose of 0.9 mg/kg/day; type: functional; conditions: Lens of camera-type eye; how it was run: as §4
[31] = test system: Rattus norvegicus; experiment: Percentage Inhibition of galactitol accumulation in the sciatic nerve of rats fed with the dose of 0.9 mg/kg/day; type: functional; how it was run: as §4
[32] = test system: Rattus norvegicus; experiment: Percentage Inhibition of galactitol accumulation in the sciatic nerve of rats fed with the dose of 3.0 mg/kg/day; type: functional; how it was run: as §4
[33] = test system: Rattus norvegicus; experiment: Percentage Inhibition of galactitol accumulation in the lens of rats fed with the dose of 3.0 mg/kg/day; NS=Not significant; type: functional, organism-based; conditions: Lens of camera-type eye; how it was run: as §4
[34] = test system: Rattus norvegicus; experiment: Percentage Inhibition of galactitol accumulation in the lens of rats fed with the dose of 1.0 mg/kg/day; NS=Not significant; type: functional, organism-based; conditions: Lens of camera-type eye; how it was run: as §4
[35] = test system: Rattus norvegicus; experiment: Percentage Inhibition of galactitol accumulation in the sciatic nerve of rats fed with the dose of 1.1 mg/kg/day; type: functional; how it was run: as §4
[36] = test system: Rattus norvegicus; experiment: Percentage Inhibition of galactitol accumulation in the sciatic nerve of rats fed with the dose of 1.0 mg/kg/day (values are mean of six animals); type: functional; how it was run: as §4
[37] = test system: Rattus norvegicus; experiment: Percentage Inhibition of galactitol accumulation in the lens of rats fed with the dose of 0.6 mg/kg/day; NS=no significant; type: functional, organism-based; conditions: Lens of camera-type eye; how it was run: as §4
[38] = test system: Rattus norvegicus; experiment: Percentage Inhibition of galactitol accumulation in the sciatic nerve of rats fed with the dose of 0.6 mg/kg/day; type: functional; how it was run: as §4
[39] = test system: Rattus norvegicus; experiment: Percentage Inhibition of galactitol accumulation in the sciatic nerve of rats fed with the dose of 25.6 mg/kg/day; type: functional; how it was run: as §4
[40] = test system: Rattus norvegicus; experiment: Percentage Inhibition of galactitol accumulation in the sciatic nerve of rats fed with the dose of 1.1 mg/kg/day (values are mean of six animals, p<0.01); type: functional; how it was run: as §4
[41] = Rattus norvegicus, Sciatic nerve, 336 h, read-out: ED50

Structure (SMILES): O=C1C[C@]2(C(=O)N1)C(=O)N(Cc1ccc(Br)cc1F)C(=O)c1ccc(F)cc12
half-life [1]: 30 min
ED50 [2]: 0.15 mg/kg
IC50 [3]: 32 nM

Structure (SMILES): COc1ccc2c(C(=S)N(C)CC(=O)O)cccc2c1C(F)(F)F [TOLRESTAT]
ED50 [6]: 1.9 mg/kg/day
IC50 [7]: 27.2 nM
ED50 [8]: 6.4 mg/kg/day
ED50 [9, 41]: 3.8 mg/kg/day
ED50 [10]: 128 mg/kg/day
ED50 [11]: 28 mg/kg/day
ED50 [12]: 4.5 mg/kg/day

Structure (SMILES): O=C1CC2(C(=O)N1)C(=O)N(Cc1nc3cc(C(F)(F)F)ccc3s1)C(=O)c1ccccc12 (centres undefined)
inhibition in vivo at 1.1 mg/kg/day [20]: 100%
inhibition in vivo at 0.5 mg/kg/day [21]: 49%
inhibition in vivo at 1.1 mg/kg/day [22]: 22%
logD [18]: 3.17
IC50 [3]: 22 nM

Structure (SMILES): O=C1CC2(C(=O)N1)C(=O)N(Cc1ccc(Br)cc1F)C(=O)c1ccccc12 (centres undefined)
ED50 [23]: 0.07 mg/kg/day
inhibition in vivo at 0.5 mg/kg/day [21]: 82%
inhibition [24]: inactive
logD [18]: 2.74
inhibition in vivo at 0.8 mg/kg/day [25]: 88%
ED50 [26]: 0.3 mg/kg/day
ED50 [27]: ~10 mg/kg/day

Structure (SMILES): O=C1C[C@@]2(C(=O)N1)C(=O)N(Cc1ccc(Br)cc1F)C(=O)c1ccc(F)cc12
half-life [1]: 30 min
ED50 [2]: 0.09 mg/kg
IC50 [3]: 9 nM

Structure (SMILES): O=C1CC2(C(=O)N1)C(=O)N(Cc1ccc(Br)cc1F)C(=O)c1ccc(F)cc12 (centres undefined)
inhibition [28]: inactive
inhibition in vivo at 0.5 mg/kg/day [21]: 83%
ED50 [6]: 0.25 mg/kg/day
IC50 [7]: 26.9 nM
inhibition in vivo at 4 mg/kg/day [29]: 95%
ED50 [8]: 0.3 mg/kg/day
logD [18]: 2.81
IC50 [3]: 14 nM
ED50 [9]: 0.1 mg/kg/day
ED50 [9, 41]: 0.09 mg/kg/day
ED50 [10]: 19 mg/kg/day

Structure (SMILES): CN1C(=O)c2ccc(C(F)(F)F)cc2C2(CC(=O)NC2=O)C1=O (centres undefined)
inhibition [13]: 64%
inhibition in vivo at 0.9 mg/kg/day [30]: 20%
inhibition [17]: 46%
inhibition in vivo at 0.9 mg/kg/day [31]: 38%

Structure (SMILES): O=C1CC2(C(=O)N1)C(=O)N(Cc1ccc(Br)cc1F)C(=O)c1cc(Cl)ccc12 (centres undefined)
inhibition [37]: inactive
inhibition in vivo at 0.6 mg/kg/day [38]: 63%
logD [18]: 3.51
IC50 [3]: 33 nM

Structure (SMILES): COc1ccc2c(c1)C(=O)N(Cc1ccc(Br)cc1F)C(=O)C21CC(=O)NC1=O (centres undefined)
inhibition in vivo at 25.6 mg/kg/day [39]: 88%
IC50 [3]: 37 nM

More lines, main results first:

IC50 [4]: Not Active
IC50 [5]: Not Active
Structure (SMILES): CON1C(=O)c2ccccc2C2(CC(=O)NC2=O)C1=O (centres undefined)

inhibition [13]: 63%
inhibition [17]: 38%
logD [18]: 0.24
Structure (SMILES): CN1C(=O)c2ccccc2C2(CC(=O)NC2=O)C1=O (centres undefined)
inhibition in vivo at 3 mg/kg/day [14]: 43%
inhibition in vivo at 3 mg/kg/day [15]: 66%
inhibition in vivo at 1 mg/kg/day [16]: 15%
inhibition in vivo at 1 mg/kg/day [19]: 37%

logD [18]: 3.09
IC50 [3]: 22 nM
Structure (SMILES): O=C1CC2(C(=O)N1)C(=O)N(Cc1ccc(Cl)c(Cl)c1)C(=O)c1ccccc12 (centres undefined)
inhibition in vivo at 3 mg/kg/day [32]: 76%
inhibition [33]: inactive
inhibition [34]: inactive
inhibition in vivo at 1.1 mg/kg/day [35]: 64%
inhibition in vivo at 1 mg/kg/day [36]: 64%

inhibition [13]: 72%
inhibition [17]: 43%
logD [18]: 0.58
Structure (SMILES): CN1C(=O)c2ccc(Cl)cc2C2(CC(=O)NC2=O)C1=O (centres undefined)
inhibition in vivo at 0.5 mg/kg/day [21]: 54%
inhibition in vivo at 3 mg/kg/day [14]: 59%
inhibition in vivo at 1.1 mg/kg/day [22]: 33%
inhibition in vivo at 1.1 mg/kg/day [40]: 75%

— ChEMBL document CHEMBL1127561, “Novel spirosuccinimide aldose reductase inhibitors derived from isoquinoline-1,3-diones: 2-[(4-bromo-2-fluorophenyl)methyl]-6- fluorospiro[isoquinoline-4(1H),3'-pyrrolidine]-1,2',3,5'(2H)-tetrone and congeners. 1” (J Med Chem, 1994)
